Source: ChEMBL document CHEMBL4321880 (J Med Chem, 2020)

Legend:
ASPC1 [1] = experiment: Cytotoxicity against wild type human AsPC1 cells assessed as cell growth; type: cell-based
How it was run: (§1)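 Cells seeded at 10,000/well. Dox-inducible lines were induced with 100 ng/mL doxycycline, then treated 24 h later with compound at 16 two-fold dilutions (0.0003–10 μM) plus 5 μM midazolam, in 0.66% DMSO final, for 24 h. Phase-contrast confluence imaging followed. Values were normalized to six 0.66% DMSO replicates and fitted with a three-parameter log(inhibitor) vs response curve.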

ASPC1 [2] = experiment: Cytotoxicity against lentiviral pLVX-TRE3G-ZsGreen1-CYP3A5 transduced wild type human AsPC1 cells overexpressing CYP3A5 assessed as cell growth; type: ADME, cell-based; how it was run: as §1
ASPC1 [3] = experiment: Cytotoxicity against doxycycline-induced CYP3A5 overexpressing wild type human AsPC1 cells assessed as cell growth; type: ADME, cell-based; how it was run: as §1
ASPC1 [4] = experiment: Cytotoxicity against CRISPR/Cas9-mediated CYP3A5 knock-out and lentiviral pLVX-TRE3G-ZsGreen1-CYP3A4 transduced human AsPC1 cells overexpressing CYP3A4 assessed as cell growth; type: ADME, cell-based; how it was run: as §1
ASPC1 [5] = experiment: Cytotoxicity against CRISPR/Cas9-mediated CYP3A5 knock-out human AsPC1 cells assessed as cell growth; type: ADME, cell-based; how it was run: as §1
ASPC1 [6] = experiment: Cytotoxicity against CRISPR/Cas9-mediated CYP3A5 knock-out and doxycycline-induced CYP3A4 overexpressing human AsPC1 cells assessed as cell growth; type: ADME, cell-based; how it was run: as §1
ASPC1 [7] = experiment: Cytotoxicity against CRISPR/Cas9-mediated CYP3A5 knock-out and lentiviral pLVX-TRE3G-ZsGreen1-CYP3A5 transduced human AsPC1 cells overexpressing CYP3A5 assessed as cell growth; type: ADME, cell-based; how it was run: as §1
ASPC1 [8] = experiment: Cytotoxicity against CRISPR/Cas9-mediated CYP3A5 knock-out and doxycycline-induced CYP3A5 overexpressing human AsPC1 cells assessed as cell growth; type: ADME, cell-based; how it was run: as §1
Cytochrome P450 3A5 [9] = target: T1, Cytochrome P450 3A5 (Homo sapiens, UniProt P20815); experiment: Binding affinity to heme in His-tagged CYP3A5 (unknown origin) expressed in Escherichia coli DH5alpha assessed as formation of five-coordinate ferric heme iron by measuring type 1 Soret shift from 417 nm (low spin) to 395 nm (high spin) by UV-vis spectrophotometric titration analysis
T1 sequence (P20815 whole entry): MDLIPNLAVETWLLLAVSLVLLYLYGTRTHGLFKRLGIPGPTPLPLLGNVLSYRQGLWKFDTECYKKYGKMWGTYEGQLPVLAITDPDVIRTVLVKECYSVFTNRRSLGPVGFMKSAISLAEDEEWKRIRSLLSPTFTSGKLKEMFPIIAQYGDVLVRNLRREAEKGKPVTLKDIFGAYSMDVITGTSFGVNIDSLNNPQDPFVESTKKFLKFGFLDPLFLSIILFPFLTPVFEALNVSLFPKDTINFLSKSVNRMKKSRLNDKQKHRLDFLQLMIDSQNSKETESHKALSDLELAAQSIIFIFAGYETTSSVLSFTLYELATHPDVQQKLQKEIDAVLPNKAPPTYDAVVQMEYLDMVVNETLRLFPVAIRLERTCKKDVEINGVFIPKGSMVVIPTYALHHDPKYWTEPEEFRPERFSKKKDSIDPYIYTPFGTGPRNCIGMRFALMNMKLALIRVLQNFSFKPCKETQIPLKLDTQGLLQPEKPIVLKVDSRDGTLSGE
How it was run: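 Purified recombinant His-tagged CYP3A5 titrated with successive ligand additions until heme absorbance stopped changing. The ligand-free spectrum was subtracted to give difference spectra. Peak-minus-trough values were plotted against ligand concentration and fitted to a binding equation for Kd. Wavelength pairs: ΔA 386–418 nm for the type I shift; ΔA 432–410 nm for the type II shift.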

Cytochrome P450 3A4 [10] = target: T2, Cytochrome P450 3A4 (Homo sapiens, UniProt P08684); experiment: Binding affinity to His-tagged CYP3A4 (unknown origin) expressed in Escherichia coli DH5alpha assessed as type 1 spectral shift to substrate-bound form by UV-vis spectrophotometric titration analysis; type: ADME
T2 sequence (P08684 whole entry): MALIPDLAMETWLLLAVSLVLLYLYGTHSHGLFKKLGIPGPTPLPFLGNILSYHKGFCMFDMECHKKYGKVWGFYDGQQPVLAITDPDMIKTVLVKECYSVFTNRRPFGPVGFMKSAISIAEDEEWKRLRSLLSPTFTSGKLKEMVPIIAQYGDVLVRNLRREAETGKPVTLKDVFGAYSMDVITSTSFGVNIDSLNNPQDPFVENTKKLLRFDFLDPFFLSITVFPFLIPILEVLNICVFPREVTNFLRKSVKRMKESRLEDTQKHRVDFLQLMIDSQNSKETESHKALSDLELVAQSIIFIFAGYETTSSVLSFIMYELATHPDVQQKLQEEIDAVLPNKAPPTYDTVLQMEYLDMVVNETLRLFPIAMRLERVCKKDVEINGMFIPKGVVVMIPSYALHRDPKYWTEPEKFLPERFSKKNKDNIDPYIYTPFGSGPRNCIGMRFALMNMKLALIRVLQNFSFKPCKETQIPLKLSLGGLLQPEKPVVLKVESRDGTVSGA
How it was run: (§2)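 Recombinant His-tagged enzyme expressed in E. coli with groESL chaperones, purified by Ni-NTA, CM-sepharose and S-200 gel filtration (Rz ≥1.3). Ligand added stepwise until heme absorbance stopped changing. Difference spectra taken against the ligand-free spectrum. Peak-minus-trough ΔAbs (388–418 nm) plotted against ligand concentration and fitted with equation 2 for Kd.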

Cytochrome P450 3A4 [11] = target: T2, Cytochrome P450 3A4; experiment: Binding affinity to His-tagged CYP3A4 (unknown origin) expressed in Escherichia coli DH5alpha assessed as formation of Soret band at 386 nm with low decrease in low-spin soret maxima at 416 nm by UV-vis spectrophotometric titration analysis; type: ADME; set-up: dose or concentration left out as unconfirmed; how it was run: as §2
Cytochrome P450 3A5 [12] = target: T1, Cytochrome P450 3A5; experiment: Binding affinity to His-tagged CYP3A5 (unknown origin) expressed in Escherichia coli DH5alpha assessed as five-coordinate HS ferric heme iron state formation with displacement of distal water ligand by EPR spectroscopy
How it was run: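 Continuous-wave X-band EPR of purified recombinant enzyme, alone and in complex with ligand. Spectra were compared against the ligand-free form.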

Cytochrome P450 3A4 [13] = target: T2, Cytochrome P450 3A4; experiment: Binding affinity to His-tagged CYP3A4 (unknown origin) expressed in Escherichia coli DH5alpha assessed as retention of axial water ligand with ligand free LS with no new HS formation by EPR spectroscopy; type: ADME; conditions: buffer
How it was run: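 Continuous-wave X-band EPR of the purified recombinant ligand-free enzyme and of its ligand complex. Ferric heme spin state (LS vs HS) assigned from g-values.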

Cytochrome P450 3A4 [14] = target: T2, Cytochrome P450 3A4; experiment: Inhibition of CYP3A4 in human liver microsomes assessed as formation of 1-hydroxymidazolam at 1.85 uM using midazolam as substrate incubated for 10 mins in presence of NADPH by LC-MS/MS analysis

`CCC(=O)O[C@]1(C(=O)CCl)[C@@H](C)C[C@H]2[C@@H]3CCC4=CC(=O)C=C[C@]4(C)[C@@]3(F)[C@@H](O)C[C@@]21C` [CLOBETASOL PROPIONATE] was tested. Which Activity (ASPC1 [1]) did it give?
The Activity was “Non-Toxic”.

And the Activity (ASPC1 [2])?
Its Activity is “Non-Toxic”.

What about the Activity (ASPC1 [3]) of the same molecule?
The Activity was “Non-Toxic”.

What about the Activity (ASPC1 [4]) of the same molecule?
Its Activity is “Non-Toxic”.

And the Activity (ASPC1 [5])?
The Activity was “Non-Toxic”.

And the Activity (ASPC1 [6])?
The Activity was “Non-Toxic”.

And the Activity (ASPC1 [7])?
Its Activity is “Non-Toxic”.

And the Activity (ASPC1 [8])?
The Activity was “Non-Toxic”.

And the Activity (Cytochrome P450 3A5 [9])?
The Activity was “Active”.

What about the Activity (Cytochrome P450 3A4 [10]) of the same molecule?
The Activity was “Active”.

What about the Activity (Cytochrome P450 3A4 [11]) of the same molecule?
The Activity was “Active”.

And the Activity (Cytochrome P450 3A5 [12])?
Its Activity is “Active”.

What about the Activity (Cytochrome P450 3A4 [13]) of the same molecule?
Its Activity is “Not Active”.

What about the “inhibition (INH)” value (Cytochrome P450 3A4 [14]) of the same molecule?
The value was “Not Active”.
